≈ marks a conversion by molar mass, not a printed value.
Experiments:
Staphylococcus aureus [1] = assay: Antibacterial activity against Staphylococcus aureus ATCC 29213 assessed as bacterial growth inhibition incubated for 18 to 24 hrs by broth microdilution method; assay type: functional; conditions: time 18-24 hrs
Outline: (§1)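 CLSI broth microdilution. Overnight starter cultures (single colony, MHBII, 37 °C, shaking 18–24 h) were diluted by OD600 to 10^6 CFU/mL in MHBII. Two-fold dilutions from […] were made from 10 mg/mL DMSO stocks, then incubated 37 °C for 18-24 h. The MIC was the lowest concentration with no visible growth. Three independent runs, duplicate samples.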

Staphylococcus aureus [2] = assay: Synergistic antibacterial activity against Staphylococcus aureus ATCC 29213 assessed as bacterial growth inhibition incubated for 24 hrs in presence of (S)-8''-Bromo-1-ethyl-1'-methyl-2,12''-dioxo-12''H-dispiro[indoline-3,4'-pyrrolidine-2',6''-indolo[2,1-b]quinazoline]-3',3'-dicarbonitrile by checkerboard assay; assay type: functional
Outline: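 Checkerboard in 96-well plates: two-fold serial dilutions, one agent along abscissa, partner antibiotic along ordinate. Wells received ~10⁵ CFU/mL S. aureus ATCC 29213 in MHBII. Incubation 37 °C, 24 h. ΣFIC = FIC A + FIC B, each FIC being combination MIC divided by MIC alone.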

Staphylococcus aureus [3] = assay: Bactericidal activity against Staphylococcus aureus ATCC 29213 assessed as reduction in bacterial load at 10 times of MIC incubated for 24 hrs by time kill analysis; assay type: functional; design: scale not given: the % may be the effect or the level left
Outline: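 Time-kill assay. ~10^6 CFU/mL in MHBII was exposed to 1X and 10X MIC, 37 °C with shaking for 24 h. Samples were taken at 0, 1, 6 and 24 h, serially diluted in PBS, plated on MHA and incubated 37 °C 18–20 h. Colonies were counted as CFU/mL survivors. Three repeats in duplicate; mean plotted.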

Staphylococcus aureus [4] = assay: Antibacterial activity against vancomycin resistant Staphylococcus aureus […] 12 assessed as bacterial growth inhibition incubated for 18 to 24 hrs by broth microdilution method; assay type: functional; conditions: time 18-24 hrs
Outline: (§2)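 CLSI broth microdilution in MHBII; overnight starter cultures (single MHA colony, 37 °C, shaking) adjusted by OD600 to 10^6 CFU/mL. Compounds from DMSO stocks (10 mg/mL), two-fold series 64–0.5 mg/L. Incubation 37 °C, 18-24 h. MIC = lowest concentration with no visible growth. Three independent determinations, each in duplicate.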

Staphylococcus aureus [5] = assay: Antibacterial activity against vancomycin resistant Staphylococcus aureus […] 4 assessed as bacterial growth inhibition incubated for 18 to 24 hrs by broth microdilution method; assay type: functional; conditions: time 18-24 hrs; outline: as §2
Staphylococcus aureus [6] = assay: Antibacterial activity against methicillin resistant Staphylococcus aureus NRS 129 assessed as bacterial growth inhibition incubated for 18 to 24 hrs by broth microdilution method; assay type: functional; conditions: time 18-24 hrs; outline: as §2
Staphylococcus aureus [7] = assay: Antibacterial activity against methicillin resistant Staphylococcus aureus NRS 186 assessed as bacterial growth inhibition incubated for 18 to 24 hrs by broth microdilution method; assay type: functional; conditions: time 18-24 hrs; outline: as §2
Staphylococcus aureus [8] = assay: Antibacterial activity against methicillin resistant Staphylococcus aureus NRS 193 assessed as bacterial growth inhibition incubated for 18 to 24 hrs by broth microdilution method; assay type: functional; conditions: time 18-24 hrs; outline: as §2
Acinetobacter baumannii = assay: Antibacterial activity against Acinetobacter baumannii BAA-1605 assessed as bacterial growth inhibition incubated for 18 to 24 hrs by broth microdilution method; assay type: functional; conditions: time 18-24 hrs; outline: as §1
Staphylococcus aureus [9] = assay: Antibacterial activity against methicillin resistant Staphylococcus aureus NRS 194 assessed as bacterial growth inhibition incubated for 18 to 24 hrs by broth microdilution method; assay type: functional; conditions: time 18-24 hrs; outline: as §2
Staphylococcus aureus [10] = assay: Antibacterial activity against methicillin sensitive Staphylococcus aureus ATCC 29213 assessed as bacterial growth inhibition incubated for 18 to 24 hrs by broth microdilution method; assay type: functional; conditions: time 18-24 hrs; outline: as §2
Staphylococcus aureus [11] = assay: Antibacterial activity against methicillin resistant Staphylococcus aureus NRS 192 assessed as bacterial growth inhibition incubated for 18 to 24 hrs by broth microdilution method; assay type: functional; conditions: time 18-24 hrs; outline: as §2
[12] = Selectivity ratio of CC50 for African green monkey Vero cells to MIC against Staphylococcus aureus ATCC 29213; assay type: toxicity, cell-based
Vero = assay: Cytotoxicity against African green monkey Vero cells assessed as cell viability incubated for 72 hrs by MTT assay; assay type: toxicity, cell-based; conditions: chlorocebus sabaeus
Outline: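 MTT assay on Vero cells, ~10^3 cells/well, 37 °C, 5% CO2. Compound was added at 24 h (100-12.5 μg/mL) for 72 h, then MTT for 4 h at 37 °C. Formazan was dissolved in DMSO and read at 540 nm. CC50 was the lowest concentration giving 50% viability loss. Doxorubicin positive control; triplicate.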

Staphylococcus aureus [13] = assay: Antibacterial activity against methicillin resistant Staphylococcus aureus NRS 119 assessed as bacterial growth inhibition incubated for 18 to 24 hrs by broth microdilution method; assay type: functional; conditions: time 18-24 hrs; outline: as §2
Staphylococcus aureus [14] = assay: Antibacterial activity against methicillin resistant Staphylococcus aureus NRS 198 assessed as bacterial growth inhibition incubated for 18 to 24 hrs by broth microdilution method; assay type: functional; conditions: time 18-24 hrs; outline: as §2
Klebsiella pneumoniae = assay: Antibacterial activity against Klebsiella pneumoniae BAA 1705 assessed as bacterial growth inhibition incubated for 18 to 24 hrs by broth microdilution method; assay type: functional; conditions: time 18-24 hrs; outline: as §1
Pseudomonas aeruginosa = assay: Antibacterial activity against Pseudomonas aeruginosa ATCC 27853 assessed as bacterial growth inhibition incubated for 18 to 24 hrs by broth microdilution method; assay type: functional; conditions: time 18-24 hrs; outline: as §1
Staphylococcus aureus [15] = assay: Antibacterial activity against methicillin resistant Staphylococcus aureus NRS 191 assessed as bacterial growth inhibition incubated for 18 to 24 hrs by broth microdilution method; assay type: functional; conditions: time 18-24 hrs; outline: as §2
Escherichia coli = assay: Antibacterial activity against Escherichia coli ATCC 25922 assessed as bacterial growth inhibition incubated for 18 to 24 hrs by broth microdilution method; assay type: functional; conditions: time 18-24 hrs; outline: as §1
[16] = Staphylococcus aureus, ATCC 29213, read-out: MIC

Compound | MIC (Staphylococcus aureus [1]; [16]) [µg/mL] | MIC (Staphylococcus aureus [2]) [µg/mL] | MIC (Staphylococcus aureus [4]) [µg/mL] | MIC (Staphylococcus aureus [5]) [µg/mL] | MIC (Staphylococcus aureus [6]) [µg/mL] | MIC (Staphylococcus aureus [7]) [µg/mL] | MIC (Staphylococcus aureus [8]) [µg/mL] | MIC (Acinetobacter baumannii) [µg/mL] | MIC (Staphylococcus aureus [9]) [µg/mL] | MIC (Staphylococcus aureus [10]) [µg/mL] | MIC (Staphylococcus aureus [11]) [µg/mL] | selectivity ratio [12] | MIC (Staphylococcus aureus [13]) [µg/mL] | MIC (Staphylococcus aureus [14]) [µg/mL] | MIC (Klebsiella pneumoniae) [µg/mL] | MIC (Pseudomonas aeruginosa) [µg/mL] | MIC (Staphylococcus aureus [15]) [µg/mL] | MIC (Escherichia coli) [µg/mL] | further results
CO[C@H]1/C=C/O[C@@]2(C)Oc3c(C)c(O)c4c(O)c(c(/C=N/N5CCN(C)CC5)c(O)c4c3C2=O)NC(=O)/C(C)=C\C=C\[C@H](C)[C@H](O)[C@@H](C)[C@@H](O)[C@@H](C)[C@H](OC(C)=O)[C@@H]1C [RIFAMPIN] | 0.008 (≈ 0.00972 µM) | 0.008 | – | – | – | – | – | – | – | – | – | – | – | – | – | – | – | – | –
CN[C@H](CC(C)C)C(=O)N[C@H]1C(=O)N[C@@H](CC(N)=O)C(=O)N[C@H]2C(=O)N[C@H]3C(=O)N[C@H](C(=O)N[C@H](C(=O)O)c4cc(O)cc(O)c4-c4cc3ccc4O)[C@H](O)c3ccc(c(Cl)c3)Oc3cc2cc(c3O[C@@H]2O[C@H](CO)[C@@H](O)[C@H](O)[C@H]2O[C@H]2C[C@](C)(N)[C@H](O)[C@H](C)O2)Oc2ccc(cc2Cl)[C@H]1O [VANCOMYCIN] | – | – | > 64 | > 64 | – | – | – | – | – | – | – | – | – | – | – | – | – | – | Activity (Staphylococcus aureus [3]): 100%
CCN1C(=O)[C@@]2(CN(C)C3(c4cc(OC)ccc4-n4c3nc3ccccc3c4=O)C2(C#N)C#N)c2ccccc21 (some centres undefined) | 0.125 (≈ 0.236 µM) | – | 8 (≈ 15.1 µM) | 0.5 (≈ 0.946 µM) | 0.25 (≈ 0.473 µM) | 0.5 (≈ 0.946 µM) | 0.5 (≈ 0.946 µM) | > 64 | 0.5 (≈ 0.946 µM) | 0.5 (≈ 0.946 µM) | 0.5 (≈ 0.946 µM) | > 80 | 0.25 (≈ 0.473 µM) | 0.5 (≈ 0.946 µM) | > 64 | > 64 | 0.25 (≈ 0.473 µM) | > 64 | Activity (Vero): Non-Toxic
CCN1C(=O)[C@@]2(CN(C)C3(c4cc([N+](=O)[O-])ccc4-n4c3nc3ccccc3c4=O)C2(C#N)C#N)c2ccccc21 (some centres undefined) | 0.25 (≈ 0.46 µM) | – | – | – | – | – | – | > 64 | – | – | – | < 10 | – | – | > 64 | > 64 | – | > 64 | –
CN1C(=O)[C@@]2(CN(C)C3(c4ccccc4-n4c3nc3ccccc3c4=O)C2(C#N)C#N)c2ccccc21 (some centres undefined) | 8 (≈ 16.5 µM) | – | – | – | – | – | – | > 64 | – | – | – | – | – | – | > 64 | > 64 | – | > 64 | –
CN(C)c1ccc(O)c2c1C[C@H]1C[C@H]3[C@H](N(C)C)C(O)=C(C(N)=O)C(=O)[C@@]3(O)C(O)=C1C2=O [MINOCYCLINE] | 0.125 (≈ 0.273 µM) | 0.125 | – | – | – | – | – | – | – | – | – | – | – | – | – | – | – | – | –
CCN1C(=O)[C@@]2(CN(C)C3(c4cc(Cl)ccc4-n4c3nc3ccccc3c4=O)C2(C#N)C#N)c2ccccc21 (some centres undefined) | 0.125 (≈ 0.235 µM) | – | 0.25 (≈ 0.469 µM) | 0.25 (≈ 0.469 µM) | 0.25 (≈ 0.469 µM) | 0.125 (≈ 0.235 µM) | 0.25 (≈ 0.469 µM) | > 64 | 0.5 (≈ 0.938 µM) | 0.25 (≈ 0.469 µM) | 0.25 (≈ 0.469 µM) | > 80 | 0.125 (≈ 0.235 µM) | 0.25 (≈ 0.469 µM) | > 64 | > 64 | 0.063 (≈ 0.118 µM) | > 64 | Activity (Vero): Non-Toxic
CCN1C(=O)[C@]2(c3ccccc31)C1CCCN1C1(c3ccccc3-n3c1nc1ccccc1c3=O)C2(C#N)C#N (some centres undefined) | 0.25 (≈ 0.477 µM) | – | – | – | – | – | – | > 64 | – | – | – | – | – | – | > 64 | > 64 | – | > 64 | –
CCN1C(=O)[C@@]2(CN(C)C3(c4ccccc4-n4c3nc3ccccc3c4=O)C2(C#N)C#N)c2ccccc21 (some centres undefined) | 1 (≈ 2.01 µM) | – | – | – | – | – | – | > 64 | – | – | – | – | – | – | > 64 | > 64 | – | > 64 | –
C[C@H]1COc2c(N3CCN(C)CC3)c(F)cc3c(=O)c(C(=O)O)cn1c23 [LEVOFLOXACIN ANHYDROUS] | 0.125 (≈ 0.346 µM) | 0.125 | 32 (≈ 88.6 µM) | > 64 | 0.25 (≈ 0.692 µM) | 4 (≈ 11.1 µM) | 32 (≈ 88.6 µM) | – | 0.125 (≈ 0.346 µM) | 0.125 (≈ 0.346 µM) | 4 (≈ 11.1 µM) | – | 16 (≈ 44.3 µM) | 32 (≈ 88.6 µM) | 64 (≈ 177 µM) | – | 16 (≈ 44.3 µM) | – | MIC (Staphylococcus aureus [1]): 0.25 µg/mL (≈ 0.692 µM)

Source: ChEMBL document CHEMBL5329147, “Synthesis of tryptanthrin appended dispiropyrrolidine oxindoles and their antibacterial evaluation” (RSC Med Chem, 2023)
